Measured values published in ChEMBL document CHEMBL1148409, “In vitro structure-activity relationship and in vivo studies for a novel class of cyclooxygenase-2 inhibitors: 5-aryl-2,2-dialkyl-4-phenyl-3(2H)furanone derivatives” (J Med Chem, 2004).

Tests used:
[1] = target: T1, Prostaglandin G/H synthase 2 (Mus musculus, UniProt Q05769); assay: In vitro inhibitory activity against prostaglandin G/H synthase 2 using mouse peritoneal macrophage method
T1 sequence (Q05769 whole entry): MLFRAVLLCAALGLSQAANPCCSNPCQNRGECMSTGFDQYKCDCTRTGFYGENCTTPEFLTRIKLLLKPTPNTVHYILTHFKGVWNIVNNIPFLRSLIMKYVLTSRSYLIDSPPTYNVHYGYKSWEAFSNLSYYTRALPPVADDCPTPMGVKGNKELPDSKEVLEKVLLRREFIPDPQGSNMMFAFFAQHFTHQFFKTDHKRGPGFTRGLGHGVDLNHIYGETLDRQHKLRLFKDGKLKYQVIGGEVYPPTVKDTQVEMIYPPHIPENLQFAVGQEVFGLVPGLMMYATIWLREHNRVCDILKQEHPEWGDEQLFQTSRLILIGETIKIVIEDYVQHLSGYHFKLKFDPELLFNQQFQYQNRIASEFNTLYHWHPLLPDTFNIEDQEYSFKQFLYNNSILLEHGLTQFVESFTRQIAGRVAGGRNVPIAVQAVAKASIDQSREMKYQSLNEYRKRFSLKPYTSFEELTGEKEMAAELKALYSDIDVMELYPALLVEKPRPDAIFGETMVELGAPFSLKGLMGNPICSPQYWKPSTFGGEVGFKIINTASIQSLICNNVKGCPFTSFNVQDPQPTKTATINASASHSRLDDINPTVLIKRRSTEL

[2] = target: T2, Prostaglandin G/H synthase 1 (Mus musculus, UniProt P22437); assay: In vitro inhibitory activity against prostaglandin G/H synthase 1 using mouse peritoneal macrophage method
T2 sequence (P22437 whole entry): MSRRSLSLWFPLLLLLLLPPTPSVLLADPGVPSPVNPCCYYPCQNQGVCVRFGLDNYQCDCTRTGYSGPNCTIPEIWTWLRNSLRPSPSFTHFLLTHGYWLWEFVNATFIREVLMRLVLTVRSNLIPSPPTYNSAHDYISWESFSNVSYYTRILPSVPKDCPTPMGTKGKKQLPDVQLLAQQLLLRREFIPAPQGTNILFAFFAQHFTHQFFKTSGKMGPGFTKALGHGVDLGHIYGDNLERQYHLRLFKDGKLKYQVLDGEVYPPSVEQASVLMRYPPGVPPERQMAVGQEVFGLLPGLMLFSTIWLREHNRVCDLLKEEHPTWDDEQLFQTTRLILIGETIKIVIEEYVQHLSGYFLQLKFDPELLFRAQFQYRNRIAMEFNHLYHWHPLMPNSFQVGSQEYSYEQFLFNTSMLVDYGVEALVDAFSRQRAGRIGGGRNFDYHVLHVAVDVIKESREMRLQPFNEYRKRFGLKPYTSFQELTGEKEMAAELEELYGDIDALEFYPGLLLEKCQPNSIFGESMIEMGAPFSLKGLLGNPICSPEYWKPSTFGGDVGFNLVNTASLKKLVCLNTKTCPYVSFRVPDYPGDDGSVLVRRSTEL
Outline: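 Freshly harvested mouse peritoneal macrophages were the enzyme source. Cells were preincubated 10 min at 37 °C with inhibitor in DMSO, then stimulated with calcium ionophore A23187 for 10 min. The reaction was stopped with indomethacin in 0.1% BSA buffer and centrifuged, and supernatant TXB₂ was measured by ELISA.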

Rattus norvegicus [3] = assay: Inhibition of carrageenan-induced rat foot oedema following 3 mg/kg administration.; assay type: functional
Outline: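 Male SD rats (160 ~ 190 g) were fasted overnight and given compound in 1% methylcellulose by oral gavage, at least 5 animals per group. One hour later, 0.05 mL of 1% carrageenan in saline was injected subplantar into the right hindpaw. Paw swelling was measured by plethysmometer 4 h after dosing and expressed as % inhibition.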

Rattus norvegicus [4] = assay: Ability of compound to cause gastric ulcerogenicity was determined in rats at 5 mg/kg; assay type: functional, Stomach
Outline: (§1)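 Male SD rats (130 ~ 140 g) were dosed by oral gavage for 7 days, with compound suspended in 1% methylcellulose. Rats were fasted overnight before necropsy and killed 4 h after the last dose. Stomachs were scored for ulceration on a scale where 1 is an apparently normal stomach and 2 is pinpoint ulcers only.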

Rattus norvegicus [5] = assay: Antiinflammatory activity was determined by measuring adjuvant-induced arthritis in rats using preventive method; dose administered daily twice; assay type: functional
Outline: (§2)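 Preventive adjuvant arthritis in male Lewis rats (200 ~ 210 g), 10 per group. On day 0, 0.1 mL of 1% heat-killed M. butyricum in incomplete Freund's adjuvant was injected subplantar into the right hindpaw. Oral gavage dosing ran from day -1 to day 16. Left hindpaw volume was measured by plethysmometer on day 17, and % inhibition versus control was calculated.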

Rattus norvegicus [6] = assay: Antiinflammatory activity was determined by measuring adjuvant-induced arthritis in rats using therapeutic method; dose administered daily twice; assay type: functional
Outline: (§3)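 Therapeutic adjuvant arthritis in male SD rats (160 ~ 190 g). On day 0, 0.1 mL of 1% heat-killed M. butyricum in incomplete Freund's adjuvant was injected subplantar into the right hindpaw. On day 14, rats with left hindpaw swelling over 0.37 mL were selected and randomized. Daily treatment ran from day 14 to day 22, and % inhibition was taken from day-22 foot volumes.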

Rattus norvegicus [7] = assay: Antiinflammatory activity was determined by measuring adjuvant-induced arthritis in rats using therapeutic method; dose administered daily once; assay type: functional; outline: as §3
Rattus norvegicus [8] = assay: Antiinflammatory activity was determined by measuring adjuvant-induced arthritis in rats using preventive method; Range is 0.2~0.3 (dose administered daily twice ); assay type: functional; outline: as §2
Rattus norvegicus [9] = assay: Ability of compound to cause gastric ulcerogenicity was determined in rats at 30 mg/kg when administered daily once; assay type: functional, Stomach; outline: as §1
Rattus norvegicus [10] = assay: Antiinflammatory activity was determined by measuring adjuvant-induced arthritis in rats using therapeutic method; (dose administered daily once); assay type: functional; outline: as §3
Rattus norvegicus [11] = assay: Antiinflammatory activity was determined by measuring adjuvant-induced arthritis in rats using preventive method; dose administered daily once; assay type: functional; outline: as §2
Rattus norvegicus [12] = assay: Antiinflammatory activity was determined by measuring adjuvant-induced arthritis in rats using preventive method; Range is 0.1~0.2 (dose administered daily twice); assay type: functional; outline: as §2
Rattus norvegicus [13] = assay: Ability of compound to cause gastric ulcerogenicity was determined in rats at 5 mg/kg when administered daily once; assay type: functional, Stomach; outline: as §1

SMILES | IC50 [1] | IC50 [2] | inhibition in vivo at 3 mg/kg (Rattus norvegicus [3]) | other results
CC1(C)OC(c2ccc(S(C)(=O)=O)cc2)=C(c2cccnc2)C1=O | 1.46 µM | 29.1 µM |  | 
CC1(C)OC(c2ccc(S(C)(=O)=O)cc2)=C(c2ccc(Br)cc2)C1=O | 0.0712 µM | 0.0712 µM |  | 
CCC1(C)OC(c2ccc(S(C)(=O)=O)cc2)=C(c2cccc(C(F)(F)F)c2)C1=O (stereo unspecified) |  | 23.6 µM |  | 
CC1(C)OC(c2ccc(S(N)(=O)=O)cc2)=C(c2cccc(C(F)(F)F)c2)C1=O | 0.0267 µM | 1.99 µM |  | 
CCC1(C)OC(c2ccc(S(C)(=O)=O)cc2)=C(c2cc(Cl)cc(Cl)c2)C1=O (stereo unspecified) | 0.0705 µM | 47 µM |  | 
CC(=O)c1ccc(C2=C(c3ccc(S(N)(=O)=O)cc3)OC(C)(C)C2=O)cc1 | 0.0337 µM | 0.675 µM | 26% | 
CC1(C)OC(c2ccc(S(N)(=O)=O)cc2)=C(c2cccc(F)c2)C1=O [POLMACOXIB] | 0.0083 µM | 0.83 µM | 47% | Activity (Rattus norvegicus [4]): 1.5; ED50 (Rattus norvegicus [5]): 0.1 mg/kg/day; ED50 (Rattus norvegicus [6]): 0.01 mg/kg/day; ED50 (Rattus norvegicus [7]): 0.02 mg/kg/day
CC1(C)OC(c2ccc(S(C)(=O)=O)cc2)=C(c2cccc(F)c2)C1=O |  |  | 36% | ED50 (Rattus norvegicus [8]): 0.3 mg/kg/day; Activity (Rattus norvegicus [9]): 1.8; ED50 (Rattus norvegicus [10]): 0.07 mg/kg/day
CCC1(CC)OC(c2ccc(S(C)(=O)=O)cc2)=C(c2cccc(C)c2)C1=O | 1.3 µM | 26 µM |  | 
Cn1cc(C2=C(c3ccc(S(C)(=O)=O)cc3)OC(C)(C)C2=O)cn1 | 1.44 µM | 86.6 µM | 36% | ED50 (Rattus norvegicus [7]): ~0.3 mg/kg/day
Cc1cnc(NC(=O)C2=C(O)c3ccccc3S(=O)(=O)N2C)s1 [MELOXICAM] |  |  |  | ED50 (Rattus norvegicus [11]): 0.28 mg/kg/day
CS(=O)(=O)c1ccc(C2=C(c3ccccc3)C(=O)C3(CCCCC3)O2)cc1 | 5.23 µM | 26.1 µM |  | 
CCC1(CC)OC(c2ccc(S(C)(=O)=O)cc2)=C(c2ccccc2)C1=O | 13.5 µM | 81 µM |  | 
Cc1cccc(C2=C(c3ccc(S(C)(=O)=O)cc3)OC3(CCCCC3)C2=O)c1 |  | 7.57 µM |  | 
CCC1(C)OC(c2ccc(S(C)(=O)=O)cc2)=C(c2cccc(Cl)c2)C1=O (stereo unspecified) |  |  | 23% | 
CC1(C)OC(c2ccc(S(C)(=O)=O)cc2)=C(c2cccc(Cl)c2)C1=O |  |  | 16% | 
CC(=O)c1cccc(C2=C(c3ccc(S(C)(=O)=O)cc3)OC(C)(C)C2=O)c1 |  |  | 22% | 
CCCCc1ccc(C2=C(c3ccc(S(C)(=O)=O)cc3)OC(C)(C)C2=O)cc1 |  |  | 8% | 
Cn1cc(C2=C(c3ccc(S(N)(=O)=O)cc3)OC(C)(C)C2=O)cn1 |  |  | 29% | 
Cc1cccc(C2=C(c3ccc(S(C)(=O)=O)cc3)OC3(CCCC3)C2=O)c1 |  |  | 26% | 

SMILES | IC50 [1] | IC50 [2] | inhibition in vivo at 3 mg/kg (Rattus norvegicus [3]) | other results
CC1(C)OC(c2ccc(S(N)(=O)=O)cc2)=C(c2cccc(Cl)c2)C1=O |  |  | 39% | ED50 (Rattus norvegicus [7]): 0.03 mg/kg/day
CC1(C)OC(c2ccc(S(N)(=O)=O)cc2F)=C(c2ccccc2)C1=O |  | 55.3 µM |  | 
CC1(C)OC(c2ccc(S(C)(=O)=O)cc2)=C(c2cc(F)cc(F)c2)C1=O |  |  | 34% | Activity (Rattus norvegicus [9]): 1.8
CS(=O)(=O)c1ccc(C2=C(c3ccccc3)C(=O)OC2)cc1 [ROFECOXIB] |  |  |  | ED50 (Rattus norvegicus [5]): 0.74 mg/kg/day
CC1(C)OC(c2ccc(S(N)(=O)=O)c(F)c2)=C(c2cccc(F)c2)C1=O |  |  | 27% | 
Cc1ccc(-c2ncc(Cl)cc2-c2ccc(S(C)(=O)=O)cc2)cn1 [ETORICOXIB] |  |  |  | ED50 (Rattus norvegicus [5]): 0.7 mg/kg/day
CC1(C)OC(c2ccc(S(N)(=O)=O)cc2)=C(c2ccccc2)C1=O | 0.0233 µM | 0.178 µM |  | 
CC1(C)OC(c2ccc(S(N)(=O)=O)cc2)=C(c2ccsc2)C1=O | 0.343 µM | 13.7 µM |  | 
CC(=O)c1ccc(C2=C(c3ccc(S(C)(=O)=O)cc3)OC(C)(C)C2=O)cc1 |  |  |  | ED50 (Rattus norvegicus [12]): 0.1 mg/kg/day
CC1(C)OC(c2ccc(S(N)(=O)=O)cc2)=C(c2ccc(F)c(F)c2)C1=O | 0.0185 µM | 5.01 µM |  | 
CC1(C)OC(c2ccc(S(N)(=O)=O)c(F)c2)=C(c2cc(F)cc(F)c2)C1=O |  |  | 31% | 
CC1(C)OC(c2ccc(S(N)(=O)=O)cc2F)=C(c2cc(F)cc(F)c2)C1=O |  |  | 32% | 
CC1(C)OC(c2ccc(S(C)(=O)=O)cc2)=C(c2cccc(C(F)(F)F)c2)C1=O |  |  | 31% | 
CC1(C)OC(c2ccc(S(C)(=O)=O)c(F)c2)=C(c2cccc(Cl)c2)C1=O |  |  | 28% | 
COc1ccc2c(c1)c(CC(=O)O)c(C)n2C(=O)c1ccc(Cl)cc1 [INDOMETHACIN] |  |  | 45% | Activity (Rattus norvegicus [13]): 3.5
Cc1onc(-c2ccccc2)c1-c1ccc(S(N)(=O)=O)cc1 [VALDECOXIB] |  |  |  | ED50 (Rattus norvegicus [6]): 0.032 mg/kg/day
CC1(C)OC(c2ccc(S(C)(=O)=O)c(F)c2)=C(c2cc(F)cc(F)c2)C1=O |  |  |  | ED50 (Rattus norvegicus [7]): > 0.1 mg/kg/day
Cc1ccc(-c2cc(C(F)(F)F)nn2-c2ccc(S(N)(=O)=O)cc2)cc1 [CELECOXIB] |  |  | 34% | ED50 (Rattus norvegicus [6]): 0.37 mg/kg/day
CC1(C)OC(c2ccc(S(C)(=O)=O)cc2)=C(c2ccc(F)c(Cl)c2)C1=O | 0.76 µM | 7.6 µM | 31% | 
CS(=O)(=O)c1ccc(C2=C(c3cccc(F)c3)C(=O)C3(CCCC3)O2)cc1 | 7.76 µM | 7.76 µM |  | 
